Screening results: PubChem, The Scripps Research Institute Molecular Screening Center
PREPL inh: PREPL enzyme inhibitors, primary screen, biochemical, fluorescence polarization. Prolyl endopeptidase-like (Homo sapiens), Q4J6C6. recombinant PREPL, fluorescence polarization activity-based probe. inhibition, % at 5.96 µM. hit rate 0.68% among 320,000. AID 2751, 2010;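 further: 0% = enzyme with DMSO and 100% = wells lacking enzyme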
ARFGAP1 inhibitor: inhibitors of rat ARFGAP1 GAP activity, primary screen, biochemical, fluorescence polarization, GDP tracer | AID 651572, 2012 | hit rate 0.26% among 360,000 | Arfgap1-stimulated ARF1 GTP hydrolysis, GDP FP detection | inhibition, % at 16.5 µM;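 active means inhibition above a per-plate limit, mean inhibition of low control wells plus 3 SD, cut at about 25% in these data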;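 further: 0% = DMSO wells with enzyme and 100% = wells lacking Arfgap1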
Target sequence (Q62848 1-136 limits assumed): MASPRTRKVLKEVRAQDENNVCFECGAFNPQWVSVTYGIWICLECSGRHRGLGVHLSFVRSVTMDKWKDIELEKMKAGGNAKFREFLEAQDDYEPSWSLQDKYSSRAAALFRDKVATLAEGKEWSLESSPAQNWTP
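Material: truncated rat Arfgap1 GAP domain; Incubation: compound-enzyme preincubation 20 min, reaction 120 min, detection 60 min, 25 °C; Read-out: percent inhibition of Arfgap1-stimulated GTP hydrolysis; Technique: FP, GDP Alexa 633 tracer displaced from anti-GDP antibody, 620/688 nm; Controls: No-Arfgap1 wells (100%) versus DMSO full-reaction wells (0%); Replication: single well per compound.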
IDE act: human IDE activators in live cells, primary screen, fluorescence polarization, HEK cells, FAbeta-B substrate. activation, % at 5.96 µM. hit rate 0.073% among 340,000. AID 493087, 2011. FAbeta-B cleavage; 0% vehicle, 100% cell-free pure enzyme wells;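 active means activation above the mean of all tested compounds plus 3 SD, set per screening campaign, cut at about 17% in these data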
IDE cell inh: human IDE inhibitors in live cells, primary screen, fluorescence polarization, HEK cells, FAbetaB substrate | FAbetaB cleavage | inhibition, % at 5.59 µM | hit rate 0.41% among 320,000 | AID 434962, 2010;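 active means percent inhibition above the average of all tested compounds plus 3 SD, set per screening campaign, cut at about 16% in these data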;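 further: IDE supplied by intact live HEK cells; FP after avidin binding of uncleaved biotin substrate so inhibition keeps polarization high; 0% = DMSO wells and 100% = 60 µM reference IDE inhibitor Ii1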
ASAP1 GAP inh: inhibitors of human ASAP1 ArfGAP activity, primary screen, biochemical, fluorescence polarization; Arf-GAP with SH3 domain, ANK repeat and PH domain-containing protein 1 (Homo sapiens), …; ASAP1-stimulated ARF1 GTP hydrolysis, GDP FP detection; inhibition, % at 16.5 µM; hit rate 0.19% among 360,000; AID 624377, 2012; in the data active means inhibition above about 25%;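 further: 0% = vehicle with enzyme and substrate and 100% = no enzyme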
Target sequence (Q9ULH1 325-724 limits assumed): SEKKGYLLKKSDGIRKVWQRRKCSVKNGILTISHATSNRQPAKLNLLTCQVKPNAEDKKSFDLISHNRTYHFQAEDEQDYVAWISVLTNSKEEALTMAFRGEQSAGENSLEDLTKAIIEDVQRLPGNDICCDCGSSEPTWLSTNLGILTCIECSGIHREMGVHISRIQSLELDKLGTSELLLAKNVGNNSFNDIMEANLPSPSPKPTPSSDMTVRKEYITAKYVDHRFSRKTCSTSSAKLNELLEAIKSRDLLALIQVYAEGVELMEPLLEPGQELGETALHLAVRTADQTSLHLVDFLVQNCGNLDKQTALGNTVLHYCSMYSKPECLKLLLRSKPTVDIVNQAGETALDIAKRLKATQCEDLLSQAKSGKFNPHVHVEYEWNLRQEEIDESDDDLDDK
PREPL inh cf: human PREPL enzyme inhibitors, confirmation, biochemical, fluorescence polarization; inhibition, % at 5.96 µM; recombinant PREPL, fluorescence polarization activity probe; shares compounds with PREPL inh; hit rate 67% among 2,000;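 further: 0% = protein with DMSO and 100% = wells lacking protein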
IDE inh confirm: human IDE inhibitors in live cells, confirmation, fluorescence polarization, HEK cells, FAbetaB substrate; shares compounds with IDE cell inh; FAbetaB cleavage; inhibition, % at 5.59 µM; hit rate 51% among 1,200; AID 435028, 2010;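 active means mean inhibition across triplicate wells above the cutoff set by the earlier primary insulin-degrading enzyme screen, cut at about 16% in these data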;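 further: 0% = DMSO wells and 100% = 60 µM reference IDE inhibitor Ii1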
HEK cytotox: cytotoxicity in HEK cells, cytotoxicity control for IDE inhibitor project, cell-based, luminescence; shares compounds with IDE cell inh; HEK293 cytotoxicity, ATP luminescence; inhibition, % at 5.59 µM; hit rate 28% among 1,200; AID 449730, 2010; in the data active means inhibition above about 22%;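 further: 0% = vehicle wells and 100% = reference cytotoxic drug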
* marks the source's active call; other numbers are inactive results; x = no result given. Only some compounds are listed: those with a hit (about 1.2% of all), similar ones and a draw of the others. Unless noted, no stated cut-off is given here; in the data, active means inhibition above about 43%; inactive means the rest.

SMILES	PREPL inh	ARFGAP1 inhibitor	IDE act	IDE cell inh	ASAP1 GAP inh	PREPL inh cf	others
COC(=O)[C@H]1C[C@@H]1[C@H](NP(=O)(c1ccccc1)c1ccccc1)c1ccccc1	46.6*	1.4	-3.0	2.0	0.4	46.5*
CC(C)N1CC=C(c2c[nH]c3ccccc23)CC1	-27.7	-12.8	-5.2	2.7	3.6	x
CC(C)n1c(=O)c(C=Nc2cccc([N+](=O)[O-])c2)c(O)n(CCc2ccccc2)c1=O	10.3	13.5	-4.8	1.7	-10.1	x
N#Cc1c(/N=C/c2ccc(O)cc2O)sc2c1C1CCN2CC1	-2.1	8.5	-14.6	7.2	4.6	x
S=C(NCCc1ccccc1)N1Cc2cc(N3CCCCC3)ccc2-n2nncc2C1	x	9.1	x	x	-0.9	x
Cc1ccc(CN2CCSc3ccc(C(=O)N4CCC5(CC4)OCCO5)cc32)cc1	81.9*	-5.8	4.7	9.1	-9.8	74.1*
CCOc1ccc2[nH]c(=O)c(CN(CCO)C3(c4nnnn4C4CCCCC4)CCCCC3)cc2c1	-4.6	-5.4	-0.1	-1.3	-1.3	x
Cc1ccc(CN2CCN(CC(=O)N3CCC4(CC3)OCCO4)C2=O)cc1	7.0	-3.5	2.8	-0.5	-1.0	x
COC(=O)[C@]1(C)C[C@H]1[C@H](NP(=O)(c1ccccc1)c1ccccc1)c1ccccc1	-2.7	0.6	1.3	-0.2	8.2	x
CC(C)Nc1ccc(Nc2ccccc2)cc1	77.2*	10.3	-4.2	3.1	7.4	55.2*
Cc1[nH]c2ccccc2c1CCCNC1CCCCC1	45.3*	-1.7	4.9	1.2	-12.6	34.3
NCCCCCC(=O)OC1N=C(c2ccccc2Cl)c2cc(Br)ccc2NC1=O (stereo unspecified)	59.3*	-5.9	4.0	-7.9	-0.9	45.5*
COc1ccc(CN2C(=O)NC(=O)/C(=C/c3ccoc3)C2=O)cc1	-0.6	-1.5	-35.0	26.6*	-7.3	x	IDE inh confirm=9.3;HEK cytotox=3.6
O=C(c1ccc2c(c1)N(Cc1ccc(F)cc1)CCS2)N1CCC2(CC1)OCCO2	66.5*	-3.1	0.9	3.7	-10.1	63.4*
Cc1cccc(-n2c(O)c(/C=C/C=Nc3ccccc3)c(=O)[nH]c2=O)c1	-18.0	-3.0	-49.0	37.7*	-11.3	x	IDE inh confirm=56.4*;HEK cytotox=8.4
Cn1c(O)c(/C=C/C=Nc2ccccc2)c(=O)n(C)c1=S	-164.3	1.2	-17.1	27.3*	4.7	x	IDE inh confirm=44.6*;HEK cytotox=4.6
CC(Cc1ccccc1)NC(=O)c1ccc(N)cc1 (stereo unspecified)	-2.9	7.2	-4.1	-0.9	-0.1	x
COC(=O)C1=C(c2cccc(OCc3ccccc3)c2)C[C@@H]2CC[C@H]1N2C(=O)NC1CCN(Cc2ccccc2)CC1	51.3*	-7.4	3.9	-4.3	8.9	44.5*
O=[N+]([O-])c1ccc(N2CCCCCC2)c2nonc12	-40.6	-6.4	-68.1	-21.2	0.8	x
C=CCN1C(=O)NC(=O)/C(=C/c2ccoc2)C1=O	-7.3	7.2	-11.1	19.1*	-5.1	x	IDE inh confirm=10.4;HEK cytotox=7.6
COC(=O)[C@@H]1C[C@H]1[C@@H](NP(=O)(c1ccccc1)c1ccccc1)c1ccccc1	11.3	5.4	-1.9	-1.0	5.6	x
C1=C(c2c[nH]c3ccccc23)CCNC1	61.6*	-6.2	x	14.3	-1.3	63.1*
CC12C=CC(=O)CC1CCC1C2CCC2(C)C(O)C(O)CC12 (stereo unspecified)	x	15.7	3.8	x	0.9	x
Cn1c(O)c(C=Nc2ccc(Br)cc2)c(=O)n(C)c1=O	-1.7	-5.8	0.1	3.7	6.0	x
C[C@]12CCC3C(CC[C@@H]4C[C@@H](O)CC[C@]34C)C1CC[C@@H]2O (stereo partly specified)	x	-3.5	-0.3	x	4.3	x
SMILES	PREPL inh	ARFGAP1 inhibitor	IDE act	IDE cell inh	ASAP1 GAP inh	PREPL inh cf	others
O=c1cc(C(F)(F)F)c2cc3c4c(c2o1)CCCN4CCC3	55.6*	8.2	-94.0	127.9*	-13.7	55.0*	IDE inh confirm=25.9*;HEK cytotox=19.0
O=[N+]([O-])c1ccc(NCc2ccccc2)c2nonc12	38.0	0.7	x	34.2*	6.1	x	IDE inh confirm=25.9*;HEK cytotox=16.4
CN1/C(=C\C=C2C(=O)NC(=S)NC2=O)C(C)(C)c2ccccc21	x	11.1	-203.8	x	5.3	x
C=CCn1c(O)c(C(CC)=NCCc2ccccc2)c(=O)[nH]c1=O	19.2	7.0	-2.6	4.1	9.6	x
O=C(/C=C/c1ccccc1)NCCc1cnc[nH]1	-3.3	-6.7	3.8	8.5	8.0	x
Cc1[nH]c2ccccc2c1CCN	18.4	19.0	2.6	-2.0	6.8	x
Cc1ccc(NC(=O)c2ncn(CCCNCCN3CCOCC3)n2)cc1C	x	4.1	0.2	x	3.2	x
CN1CCc2cc3c(c4c2C1Cc1ccccc1-4)OCO3 (stereo unspecified)	46.1*	5.3	-0.1	7.8	4.5	40.0
O=c1oc2ccccc2c(O)c1[C@H]1c2ccc(O)cc2Oc2c1c(=O)oc1ccccc21	0.7	10.5	-2.5	-1.4	-7.3	x
C=CCn1c(O)c(C(CC)=NCCc2c[nH]c3ccccc23)c(=O)[nH]c1=O	48.8*	8.8	-0.7	2.7	-1.4	52.4*
COc1ccc2c(c1)c(CCN)c(C)n2Cc1ccccc1	44.5*	-2.6	6.0	0.0	-3.7	42.0
O=C1c2ccccc2-n2nncc2C2c3cc(Br)ccc3CCN12 (stereo unspecified)	x	-8.3	x	x	-4.8	x
Nc1ccccc1Cl	-5.7	8.5	7.8	1.2	-4.9	x
CC(=O)Nc1ccccc1C(=O)C(=O)Nc1cccc(C(=O)N2CCC3(CC2)OCCO3)c1	1.0	9.3	0.5	3.2	-2.1	x
CC1(C)OC(c2ccccc2)=C/C(=C/C=C2C(=O)NC(=S)NC2=O)O1	-62.0	-1.8	x	20.8*	-1.3	x	IDE inh confirm=141.5*;HEK cytotox=13.7
C=C[C@@H]1C[C@@]1(C)[C@@H](NP(=O)(c1ccccc1)c1ccccc1)c1ccccc1	48.4*	-3.1	3.3	0.2	-3.7	48.1*
CC(Cc1ccccc1)NC(=O)C(c1ccc(N)cc1)c1ccc(N)cc1 (stereo unspecified)	49.5*	-11.4	3.7	3.8	-4.5	32.6
O=C1NC(=O)C2(CCCC2)C(=O)N1	x	11.1	1.1	x	-1.1	x
